Residues, ends and D or L forms follow the SMILES beside them.
What was measured:
PCNA = PCNA (Homo sapiens, UniProt P12004); assay: Isothermal titration calorimetry of hEXO1 peptides with purified PCNA; type: binding; details: ITC, 30 °C, pH 7.5; 18 μM PCNA, 200 μM p22; no dilution effects in pure buffer
hEXO1 = details: hEXO1-hMLH1 interaction, ref [15], cited from earlier work
[1] = tested on: PCNA replication foci in NIH3T3 cells; type: cell-based, murine; details: for foci formation and co-localization with PCNA during S-phase: 24–48 h
Summary of the method: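 Murine NIH3T3 cells were kept in DMEM with 10% FBS and penicillin/streptomycin at 37 °C, 10% CO₂. Cells (2*10⁵ per glass-bottom dish) were seeded 24 h before ExGen500 co-transfection with 3 μg total plasmid (CFP-PCNA plus YFP fusion). Confocal imaging at 24–48 h. Co-transfected cells were counted and binned by pattern, e.g. "no foci" (diffuse CFP-PCNA, diffuse nuclear YFP).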

[2] = tested on: PCNA replication foci in HCT116 cells; assay: Co-localization with PCNA in replication foci in HCT116 cells; type: cell-based; details: HCT116 cell line (hMLH1 deficient); Fig. S5
[3] = NIH3T3 cells co-transfected with CFP-PCNA

Chain of PCNA (P12004 whole entry): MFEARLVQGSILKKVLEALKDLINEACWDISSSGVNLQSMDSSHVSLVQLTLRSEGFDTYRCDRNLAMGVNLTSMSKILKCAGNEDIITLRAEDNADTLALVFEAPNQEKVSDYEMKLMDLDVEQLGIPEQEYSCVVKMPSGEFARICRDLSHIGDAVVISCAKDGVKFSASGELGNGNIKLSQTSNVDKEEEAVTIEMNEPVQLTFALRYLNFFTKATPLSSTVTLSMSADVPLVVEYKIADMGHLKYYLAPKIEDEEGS

Q: Which “heat exchange of binding reaction with PCNA” value (PCNA) does the source give for `CC[C@H](C)[C@H](NC(=O)[C@H](CCC(N)=O)NC(=O)[C@H](CC(C)C)NC(=O)CNC(=O)[C@@H]1CCCN1C(=O)[C@H](CCCCN)NC(=O)[C@@H](N)CC(N)=O)C(=O)N[C@@H](CCCCN)C(=O)N[C@@H](CC(C)C)C(=O)N[C@@H](CC(N)=O)C(=O)N[C@@H](CCC(=O)O)C(=O)N[C@@H](CC(C)C)C(=O)N[C@@H](Cc1c[nH]c2ccccc12)C(=O)N[C@@H](CCCCN)C(=O)N[C@@H](CC(N)=O)C(=O)N[C@@H](Cc1ccccc1)C(=O)NCC(=O)N[C@@H](Cc1ccccc1)C(=O)N[C@@H](CCCCN)C(=O)N[C@@H](CCCCN)C(=O)N[C@@H](CC(=O)O)C(=O)N[C@@H](CO)C(=O)O` [hEXO1 p22] (H-NKPGLQIKLNELWKNFGFKKDS-OH; N-terminus and C-terminus assumed) here?
A: exothermic heat exchange

Q: With hEXO1-hMLH1: hEXO1-hMLH1 complex as the molecule, how does the “exonuclease activity on heteroduplex substrate” value (hEXO1; heteroduplex substrate) read?
A: inhibits exonuclease activity on a heteroduplex substrate

Q: And the “exonuclease activity on homoduplex substrate” value (hEXO1; homoduplex substrate)?
A: did not inhibit exonuclease activity on a homoduplex substrate

Q: For “hMSH6: fusion protein, CFP or YFP tagged MMR protein”, which “foci formation and co-localization with PCNA during S-phase” value [1, 3] is on record?
A: form PCNA co-localizing foci throughout S-phase

Q: With human exonuclease 1 [YFP-hEXO1] as the molecule, how does the “co-localization with PCNA in replication foci” value [2] read?
A: co-localize with PCNA in replication foci in the HCT116 cell line

Q: And the “Small foci (CFP-PCNA)” value ([1]; CFP channel (CFP-PCNA) in cells co-expressing the hEXO1 protein, early S-phase foci, 50 co-transfected cells)?
A: 28%

Q: And the “Large foci (CFP-PCNA)” value ([1]; CFP channel (CFP-PCNA) in cells co-expressing the hEXO1 protein, late S-phase foci, 50 co-transfected cells)?
A: 12%

Q: What about the “Mid Foci (CFP-PCNA)” value ([1]; CFP channel (CFP-PCNA) in cells co-expressing the hEXO1 protein, mid S-phase foci, 50 co-transfected cells) of the same molecule?
A: 14%

Q: What about the “cells showing diffuse nuclear staining” value [1, 3] of the same molecule?
A: 40%

Q: What about the “foci formation and co-localization with PCNA during S-phase” value [1, 3] of the same molecule?
A: co-localize in discrete nuclear foci

Q: What about the sub-cellular localization ([1]; NIH3T3 cells, confocal imaging) of the same molecule?
A: only rarely observed in the cytoplasm

Reference: paper PMC4586255 (DNA repair, 2010)
